ChEMBL document CHEMBL4732226, “Discovery of a potent G-protein-coupled receptor 119 agonist for the treatment of type 2 diabetes” (Bioorg Med Chem, 2021)

Columns and labels:
[1] = Toxicity in female Wistar rat assessed as albumin level at 100 mg/kg, po after 28 days (reference value: 3.57 +/- 0.14 g.dl); assay type: organism-based; conditions: in vivo, 672 h, time 28 day
[2] = Toxicity in male Wistar rat assessed as urea level at 200 mg/kg, po after 28 days (reference value: 58.14 +/- 9.13 mg/dl); assay type: organism-based; conditions: in vivo, 672 h, time 28 day
[3] = Toxicity in female Wistar rat assessed as ratio of uterus to body weight at 400 mg/kg, po after 28 days (reference value: 0.335 +/- 0.108); assay type: organism-based; conditions: in vivo, 672 h, time 28 day
[4] = Toxicity in female Wistar rat assessed as albumin level at 200 mg/kg, po after 28 days (reference value: 3.57 +/- 0.14 g.dl); assay type: organism-based; conditions: in vivo, 672 h, time 28 day
[5] = Tmax in Sprague-Dawley rat at 25 mg/kg, po up to 24 hrs; assay type: ADME, organism-based; conditions: in vivo
Outline: (§1)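 Male SD rats fasted overnight, water ad libitum, fed 4 h after dosing. Single oral gavage of 25 mg/kg as a homogeneous suspension in 0.5% Tween 80 in 0.5% Na-CMC. Blood drawn into Na-heparin tubes at 0.25, 0.5, 1, 2, 4, 6, 8 and 24 h; plasma stored at -70°C. Parameters by non-compartmental analysis, with C0 taken as zero and BLQ samples set to zero.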

[6] = Toxicity in male Wistar rat assessed as ratio of heart to body weight at 400 mg/kg, po after 28 days (reference value: 0.333 +/- 0.036); assay type: organism-based; conditions: in vivo, 672 h, time 28 day
[7] = Toxicity in female Wistar rat assessed as reduction in body weight at 100 to 400 mg/kg, po after 28 days; assay type: organism-based; conditions: in vivo, 672 h, dose 100-400 mg/kg, time 28 day
Outline: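 Repeated-dose oral toxicity by gavage in Wistar rats, 10 males and 10 females per group, given 100, 200 or 400 mg/kg once daily for 28 days. Endpoints were clinical signs, mortality, neurobehaviour, food intake, ophthalmic examination and body weight. Animals were sacrificed on day 29 for blood biochemistry, organ-to-body weight ratios and histopathology.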

[8] = Toxicity in female Wistar rat assessed as AST level at 400 mg/kg, po after 28 days (reference value: 128.84 +/- 21.42 U/L); assay type: organism-based; conditions: in vivo, 672 h, time 28 day
[9] = Toxicity in female Wistar rat assessed as ratio of ovaries to body weight at 400 mg/kg, po after 28 days (reference value: 0.091 +/- 0.009); assay type: organism-based; conditions: in vivo, 672 h, time 28 day
[10] = Cmax in Sprague-Dawley rat at 25 mg/kg, po up to 24 hrs; assay type: ADME, organism-based; set-up: route oral, dose 25 mg/kg, time <=24; conditions: in vivo; outline: as §1
[11] = Toxicity in male Wistar rat assessed as ratio of thymus to body weight at 100 mg/kg, po after 28 days (reference value: 0.148 +/- 0.023); assay type: organism-based; conditions: in vivo, 672 h, time 28 day
[12] = Toxicity in male Wistar rat assessed as ratio of spleen to body weight at 200 mg/kg, po after 28 days (reference value: 0.206 +/- 0.026); assay type: organism-based; conditions: in vivo, 672 h, time 28 day
Mus musculus [13] = assay: Antidiabetic activity in po dosed db/db mouse assessed as reduction in blood glucose level administered up to 14 days pretreated for 30 mins followed by glucose-stimulation and measured up to 120 mins by OGTT method relative to control; assay type: functional, organism-based; conditions: dose 1-50 mg/kg, time day <=14
Outline: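 Male db/db mice dosed orally once daily for 14 days at 1 to 50 mg/kg. Oral glucose 2 g/kg given 30 min after dosing, then blood glucose followed for 0–120 min. Glucose AUC determined on day 1 and day 14; mean ± s.e.m.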

[14] = Toxicity in male Wistar rat assessed as ALT level at 400 mg/kg, po after 28 days (reference value: 30.47 +/- 2.63 U/L); assay type: organism-based; conditions: in vivo, 672 h, time 28 day
[15] = Toxicity in female Wistar rat assessed as ratio of adrenals to body weight at 200 mg/kg, po after 28 days (reference value: 0.045 +/- 0.007); assay type: organism-based; conditions: in vivo, 672 h, time 28 day
[16] = AUC(0 to t) in Sprague-Dawley rat at 25 mg/kg, po up to 24 hrs; assay type: ADME, organism-based; set-up: route oral, dose 25 mg/kg, time <=24; conditions: in vivo; outline: as §1
[17] = Cmax in Wistar rat at 10 mg/kg, po up to 24 hrs; assay type: ADME, organism-based; set-up: route oral, dose 10 mg/kg, time <=24; conditions: in vivo
Outline: (§2)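 Single oral dose at 10 mg/kg given to male Wistar rats and to Beagle dogs; bioavailability also determined in both species.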

[18] = Toxicity in male Wistar rat assessed as ratio of brain to body weight at 100 mg/kg, po after 28 days (reference value: 0.766 +/- 0.038); assay type: organism-based; conditions: in vivo, 672 h, time 28 day
[19] = Toxicity in male Wistar rat assessed as AST level at 400 mg/kg, po after 28 days (reference value: 119.4 +/- 9.3 U/L); assay type: organism-based; conditions: in vivo, 672 h, time 28 day
[20] = Toxicity in female Wistar rat assessed as ALT level at 400 mg/kg, po after 28 days (reference value: 21.28 +/- 2.31 U/L); assay type: organism-based; conditions: in vivo, 672 h, time 28 day
Mus musculus [21] = assay: Antidiabetic activity in db/db mouse assessed as reduction in blood glucose level at 50 mg/kg, po pretreated for 30 mins followed by glucose-stimulation and measured up to 120 mins by OGTT method relative to control; assay type: functional; set-up: scale not given: the % may be the effect or the level left; conditions: 0.5 h
Outline: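 db/db mice aged 5–7 weeks were fasted and grouped by fasting serum glucose. Single oral dose of 50 mg/kg; 30 min later basal bleed and oral glucose 2 g/kg. Serum glucose taken at 30, 60 and 120 min. AUC glucose excursion computed against a no-glucose water group and expressed as % reduction vs vehicle; mean ± s.e.m.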

[22] = AUC(0 to infinity) in Beagle dog at 10 mg/kg, po up to 24 hrs; assay type: ADME, organism-based, Canis lupus familiaris; set-up: route oral, dose 10 mg/kg, time <=24; conditions: in vivo; outline: as §2
[23] = Toxicity in male Wistar rat assessed as urea level at 100 mg/kg, po after 28 days (reference value: 58.14 +/- 9.13 mg/dl); assay type: organism-based; conditions: in vivo, 672 h, time 28 day
[24] = Toxicity in male Wistar rat assessed as ratio of thymus to body weight at 200 mg/kg, po after 28 days (reference value: 0.148 +/- 0.023); assay type: organism-based; conditions: in vivo, 672 h, time 28 day
[25] = AUC(0 to infinity) in Wistar rat at 10 mg/kg, po up to 24 hrs; assay type: ADME, organism-based; set-up: route oral, dose 10 mg/kg, time <=24; conditions: in vivo; outline: as §2
[26] = Toxicity in female Wistar rat assessed as ratio of adrenals to body weight at 100 mg/kg, po after 28 days (reference value: 0.045 +/- 0.007); assay type: organism-based; conditions: in vivo, 672 h, time 28 day
[27] = Toxicity in male Wistar rat assessed as ratio of liver to body weight at 200 mg/kg, po after 28 days (reference value: 3.142 +/- 0.231); assay type: organism-based; conditions: in vivo, 672 h, time 28 day
[28] = Toxicity in male Wistar rat assessed as ratio of heart to body weight at 200 mg/kg, po after 28 days (reference value: 0.333 +/- 0.036); assay type: organism-based; conditions: in vivo, 672 h, time 28 day
[29] = Toxicity in male Wistar rat assessed as AST level at 100 mg/kg, po after 28 days (reference value: 119.4 +/- 9.3 U/L); assay type: organism-based; conditions: in vivo, 672 h, time 28 day
[30] = Toxicity in female Wistar rat assessed as ratio of brain to body weight at 100 mg/kg, po after 28 days (reference value: 1.1 +/- 0.078); assay type: organism-based; conditions: in vivo, 672 h, time 28 day
[31] = Toxicity in female Wistar rat assessed as ratio of thymus to body weight at 200 mg/kg, po after 28 days (reference value: 0.260 +/- 0.025); assay type: organism-based; conditions: in vivo, 672 h, time 28 day

Molecule `Cc1c(Oc2cccc(/C=C3\SC(=O)NC3=O)c2)ncnc1OC1CCN(C(=O)OC(C)(C)C)CC1` has an Activity [1] of 3.59 g/dL, an Activity [2] of 55.62 mg/dL and a Ratio [3] of 0.429. The Activity [4] was 3.65 g/dL, the Tmax [5] was 1.75 h and the Ratio [6] was 0.338. The Activity [7] was “Non-Toxic”, the Activity [8] was 123.93 U/L and the Ratio [9] was 0.081. It also gave a Cmax [10] of 4960 ng/mL, a Ratio [11] of 0.167 and a Ratio [12] of 0.22. The Activity (Mus musculus [13]) was “Dose-dependent effect”, the Activity [14] was 29.6 U/L and the Ratio [15] was 0.044. For the same molecule, the AUC(0-t) at 24 h [16] was 19100 ng·h/mL, the Cmax [17] was 256 ng/mL and the Ratio [18] was 0.83. For the same molecule, the Activity [19] was 116.36 U/L, the Activity [20] was 23.3 U/L and the Activity (Mus musculus [21]) was 69.1%. It also gave an AUC(0-inf) [22] of 15200 ng·h/mL, an Activity [23] of 55.36 mg/dL and a Ratio [24] of 0.175. The AUC(0-inf) [25] was 1900 ng·h/mL, the Ratio [26] was 0.046 and the Ratio [27] was 3.304. It also gave a Ratio [28] of 0.363, an Activity [29] of 114.13 U/L and a Ratio [30] of 1.103. It also gave a Ratio [31] of 0.257.
